As a reminder, the Ki is a measure of affinity in units of concentration, obtained from inhibition or displacement. Low readings indicate higher affinity, high ones lower affinity. Usually inhibition stands for the change of the read-out against control, counted positive when it falls. One may read the IC50 as the midpoint of a concentration-inhibition curve.

Experimental findings from ChEMBL document CHEMBL4422663, “Suppression of Tumor Growth and Metastases by Targeted Intervention in Urokinase Activity with Cyclic Peptides” (J Med Chem, 2019) are described below.

Data set [1] addresses Plasminogen (Mus musculus, UniProt P20918). Nature of the data set: Inhibition of mouse plasmin preincubated for 15 mins followed by chromogenic substrate addition.
The target in data set [2] is Prothrombin (Mus musculus, UniProt P19221). Nature of the data set: Inhibition of mouse thrombin preincubated for 15 mins followed by chromogenic substrate addition.
The test system of data set [3] is CT26. As to the kind of experiment: Cytotoxicity against mouse CT26 cells at 100 uM. The class given is cell-based. The conditions noted are these: ct26, 100 µM.
In data set [4] the target is Urokinase-type plasminogen activator (Mus musculus) (UniProt P06869). As to the kind of experiment: Inhibition of the intrinsic peri-cellular uPA in mouse CT26 cells assessed as reduction in cell migration at 30 to 100 uM measured every hour by wound healing assay relative to control. The class given is cell-based.
Chain of Urokinase-type plasminogen activator (Mus musculus) (P06869 21-178 limits assumed): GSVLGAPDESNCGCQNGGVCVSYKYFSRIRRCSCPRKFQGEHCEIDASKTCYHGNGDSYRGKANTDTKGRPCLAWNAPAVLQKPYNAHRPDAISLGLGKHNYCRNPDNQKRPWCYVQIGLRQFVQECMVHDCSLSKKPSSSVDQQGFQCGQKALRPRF
Chain of Urokinase-type plasminogen activator (Mus musculus) (P06869 180-433 limits assumed): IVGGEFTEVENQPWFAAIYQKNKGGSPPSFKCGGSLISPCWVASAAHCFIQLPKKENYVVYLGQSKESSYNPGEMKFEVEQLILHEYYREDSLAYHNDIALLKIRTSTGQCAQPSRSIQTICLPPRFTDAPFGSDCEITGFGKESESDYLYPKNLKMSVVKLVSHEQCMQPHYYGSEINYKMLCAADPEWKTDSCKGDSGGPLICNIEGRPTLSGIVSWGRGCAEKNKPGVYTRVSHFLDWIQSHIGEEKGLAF
Data set [5] concerns the target T1, Urokinase-type plasminogen activator (Mus musculus, UniProt P06869). Nature of the data set: Inhibition of uPA in presence of 75% mouse […] measured at 2 hrs. The method in brief:
(§1)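 Peptide was preincubated in 75% murine plasma for 0–24 h (sampled at 0, 2, 8 and 24 h). Residual uPA-inhibitory activity was then measured and expressed as IC50.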

Data set [6] has as its target T1, Urokinase-type plasminogen activator. Nature of the data set: Inhibition of uPA in presence of 75% mouse […] measured at 8 hrs. The method in brief:
as §1

For data set [7] the target is unchanged. Nature of the data set: Inhibition of uPA in presence of 75% mouse […] measured at 24 hrs. The method, boiled down: as §1
In data set [8] the test system is CT26. Nature of the data set: Anti-tumor activity against […] mouse CT26 cells allografted in Balb/c mouse assessed as tumor growth inhibition at 1.13 mg/kg, ip administered daily for 15 days and measured on day 16 […]. The class given is functional. The conditions noted are these: read-out: TGI. The method, boiled down:
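CT-26 cells implanted subcutaneously in right flank of Balb/c mice; once tumors reached about 150~200 mm3, daily intraperitoneal dosing with peptide or saline for 15 days. Mice sacrificed on Day 16; tumors resected and weighed; tumor growth reduction relative to saline group.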

For data set [9], the system named is CT26. Nature of the data set: Antimetastatic activity against GFP-fused mouse CT26 cells allografted in Balb/c mouse assessed as reduction genomic DNA of metastatic cells at 1.13 mg/kg, ip administered daily for 15 days by qPCR analysis. The class given is functional, organism-based. The method, boiled down: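 Lung-metastasis model: male Balb/c (~20 g, 6/group) given 10^6 GFP-CT-26 cells iv, then daily ip dosing from Day 1 to 15, killed on Day 16. Total DNA (200 ng) from homogenized lungs went to SYBR Green qPCR (287 bp amplicon, 45 cycles). The standard curve used CT-26 genomic DNA spiked into normal lung DNA at 0.135–100%.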
In general terms: Quantitative PCR measures a nucleic acid by following its amplification.

Data set [10] relates to CT26. As to the kind of experiment: Antimetastatic activity against GFP-fused mouse CT26 cells allografted in Balb/c mouse assessed as reduction genomic DNA of metastatic cells at 11.3 mg/kg, ip administered daily for 15 days by qPCR analysis. Conditions: 360 h. The class given is functional. The method, boiled down:
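Male Balb/c mice (~20 g, 6/group) given 10^6 GFP-CT-26 cells i.v. in 200 µl mixed with peptide or saline, then daily i.p. peptide Day 1–15; sacrificed Day 16. Lung total DNA isolated after homogenization; 200 ng per SYBR Green qPCR, quantified against standard curve of CT-26 DNA spiked into normal lung DNA (0.135%-100%).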

The subject of data set [11] is CT26. Nature of the data set: Antimetastatic activity against GFP-fused mouse CT26 cells allografted in Balb/c mouse assessed as reduction in relative fluorescence at 1.13 mg/kg, ip administered daily for 15 days by fluorescence-based assay. The class given is functional, organism-based. The method in brief: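 After iv GFP-CT-26 implantation (10^6 cells) in male Balb/c and daily ip dosing Days 1–15, lungs were removed on Day 16. Whole-lung GFP was imaged with 488 nm excitation (em 520) and quantified over a 20×20 mm2 area per lung. Non-implanted lungs served as background.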

The test system of data set [12] is CT26. As to the kind of experiment: Antimetastatic activity against GFP-fused mouse CT26 cells allografted in Balb/c mouse assessed as reduction in relative fluorescence at 11.3 mg/kg, ip administered daily for 15 days by fluorescence-based assay. The class given is functional. Conditions: 360 h. The method in brief:
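Lung metastasis model: male Balb/c mice (~20 g, 6/group) given 10^6 GFP-CT-26 cells i.v. with peptide or saline, daily i.p. dosing Day 1–15, sacrificed Day 16. Resected lungs imaged for GFP with 488 nm excitation, emission 520; signal collected over 20×20 mm2 per lung; non-implanted normal group used for background subtraction.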

Data set [13] has as its system CT26. Nature of the data set: Antimetastatic activity against GFP-fused mouse CT26 cells allografted in Balb/c mouse assessed as reduction in tumor nodule numbers at 11.3 mg/kg, ip administered daily for 15 days by fluorescence-based assay. The data set is classed as functional. The conditions noted are these: 360 h. The method, boiled down: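 Lung metastasis model: male Balb/c mice (~20 g, 6/group) given 10^6 GFP-CT-26 cells i.v. with peptide or saline, daily i.p. dosing Day 1–15, sacrificed Day 16. Surface tumor nodules on pleural surfaces counted per lung after soaking in formaldehyde.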

Data set [14] has as its system CT26. As to the kind of experiment: Antimetastatic activity against GFP-fused mouse CT26 cells allografted in Balb/c mouse assessed as reduction in hyperplastic weights at 11.3 mg/kg, ip administered daily for 15 days by fluorescence-based assay. The class given is functional. Conditions: 360 h. The method, boiled down:
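Lung metastasis model: male Balb/c mice (~20 g, 6/group) given 10^6 GFP-CT-26 cells i.v. with peptide or saline, then daily i.p. dosing Day 1–15. Lungs resected and weighed immediately at sacrifice on Day 16; hyperplastic weight = lung weight minus weight of lungs from non-implanted normal mice.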

Data set [15] concerns CT26. Nature of the data set: Antimetastatic activity against mouse CT26 cells allografted in Balb/c mouse at 11.3 mg/kg, ip administered daily for 15 days by hematoxylin and eosin staining -based assay. The class given is functional, organism-based. The method in brief:
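Lungs from male Balb/c given 10^6 GFP-CT-26 cells iv, with daily ip dosing on Days 1–15, were harvested on Day 16. Formalin-fixed, paraffin-embedded sections were stained with H&E for histology, with non-implanted lungs as comparison.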

The nature of data set [16]: Drug level in blood of GFP-fused mouse CT26 cells allografted in Balb/c mouse at 11.3 mg/kg, ip administered daily for 15 days. The class given is ADME, organism-based. The conditions noted are these: read-out: Drug uptake.

Active and inactive are the calls of the source. No cut-off for these calls is given here. Positions of bridges follow the written chain, without caps; N, C: chain ends. Residues, ends and D or L forms follow the SMILES beside them.

T1 sequence (P06869 21-178 limits assumed): as the sequence (P06869 21-178 limits assumed) above
T1 sequence (P06869 180-433 limits assumed): as the sequence (P06869 180-433 limits assumed) above
Chain of Plasminogen (P20918 98-581 limits assumed): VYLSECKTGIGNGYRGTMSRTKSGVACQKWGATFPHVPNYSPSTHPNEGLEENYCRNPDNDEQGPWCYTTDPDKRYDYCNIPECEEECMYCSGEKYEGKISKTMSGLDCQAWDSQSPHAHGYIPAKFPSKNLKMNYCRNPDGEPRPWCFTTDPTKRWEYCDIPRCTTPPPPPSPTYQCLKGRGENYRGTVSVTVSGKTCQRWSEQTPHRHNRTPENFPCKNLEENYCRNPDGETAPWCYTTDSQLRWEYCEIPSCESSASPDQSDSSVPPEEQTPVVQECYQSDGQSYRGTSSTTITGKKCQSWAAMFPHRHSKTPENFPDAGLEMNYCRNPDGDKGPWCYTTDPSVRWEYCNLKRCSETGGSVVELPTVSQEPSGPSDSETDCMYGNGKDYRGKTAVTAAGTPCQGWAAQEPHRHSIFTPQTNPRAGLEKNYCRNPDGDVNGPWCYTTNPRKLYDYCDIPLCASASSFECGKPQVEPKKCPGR
Chain of Plasminogen (P20918 582-812 limits assumed): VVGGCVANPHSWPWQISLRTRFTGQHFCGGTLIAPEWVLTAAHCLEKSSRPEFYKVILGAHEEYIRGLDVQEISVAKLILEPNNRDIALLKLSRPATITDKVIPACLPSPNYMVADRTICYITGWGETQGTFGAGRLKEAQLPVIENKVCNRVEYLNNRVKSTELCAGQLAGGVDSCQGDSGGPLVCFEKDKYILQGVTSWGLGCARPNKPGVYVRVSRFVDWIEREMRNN

For the compound `CC[C@H](C)[C@@H]1NC(=O)[C@H](Cc2ccc(O)cc2)NC(=O)[C@H](CCCNC(=N)N)NC(=O)[C@H](CO)NC(=O)[C@H](Cc2ccc(O)cc2)NC(=O)[C@H](C)NC(=O)[C@@H]2CCCN2C(=O)[C@@H](N)CSSC[C@@H](C(=O)O)NC(=O)CNC1=O` (H-CPAYSRYIGC-OH; disulfide 1-10), the Ki in data set [1] and in data set [2] was greater than 25 µM in each case. The Activity result in [3] is recorded as “Non-Toxic”. For the same compound, the inhibition in data set [4] amounted to 30%. The IC50 in [5] worked out at 11.9 nM; in data set [6], 11.3 nM; in [7], 70.7 nM. In addition, the inhibition in vivo at 1.13 mg/kg in [8] came out at 36.1%. Besides, the outcome in data set [9] and in [11] was inactive. The inhibition in vivo at 11.3 mg/kg is 49.8% in [10], 50% in data set [12], 46.5% in data set [13] and 51.7% in data set [14]. Besides, in data set [15], the outcome was Active. Further, the concentration at 360 h in data set [16] was 100 µM.
